Laboratory results published in ChEMBL document CHEMBL1138529, “Efficacy, pharmacokinetics, and metabolism of tetrahydroquinoline inhibitors of Plasmodium falciparum protein farnesyltransferase” (Antimicrob Agents Chemother, 2007).

Legend:
[1] = AUC in Sprague-Dawley rat at 50 mg/kg, po; format: ADME, organism-based; parameters: dose 50 mg/kg, route oral; conditions: plasma
Procedure, shortened: (§1)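 Three female BALB/c mice (lines for mice, 8–10 weeks) or three female Sprague-Dawley rats (10–12 weeks) per group; 50 mg/kg oral gavage in 3% EtOH-7% Tween 80-90% normal saline. Plasma sampled at set times (tail bleed in mice, saphenous vein in rats), extracted with acetonitrile plus internal standard, quantified by LC/MS; AUC as mean of three animals.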

[2] = AUC in BALB/c mouse at 50 mg/kg, po; format: ADME, organism-based; parameters: dose 50 mg/kg, route oral; conditions: plasma; procedure, shortened: as §1
[3] = AUC in Sprague-Dawley rat at 2 mg/kg, iv; format: ADME, organism-based; parameters: dose 2 mg/kg, route intravenous; conditions: plasma
Procedure, shortened: (§2)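 Three female Sprague-Dawley rats per group (10–12 weeks), jugular-vein catheterized; 2 mg/kg in 3% EtOH-7% Tween 80-90% normal saline given through the catheter. Plasma drawn from the catheter at set times, acetonitrile extraction with internal standard, LC/MS quantification.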

[4] = Elimination half life in Sprague-Dawley rat at 50 mg/kg, po; format: ADME, organism-based; parameters: dose 50 mg/kg, route oral; conditions: in vivo, read-out: beta t1/2
Procedure, shortened: (§3)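 50 mg/kg by oral gavage in 3% EtOH-7% Tween 80-90% normal saline to groups of three females (BALB/c mice, 8–10 weeks, tail bleed; Sprague-Dawley rats, 10–12 weeks, saphenous vein). Plasma extracted with acetonitrile/internal standard, LC/MS; means of three animals. Oral elimination half-life depends on absorption rate as well as elimination.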

Plasmodium falciparum [5] = test: Antiplasmodial activity against chloroquine-sensitive Plasmodium falciparum 3D7 by [3H]hypoxanthine uptake; format: functional; conditions: read-out: ED50 (the source's name)
Procedure, shortened: (§4)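 Asynchronous cultures at 0.5% parasitemia and 0.5% hematocrit in RPMI 1640 with 20% heat-inactivated human A+ plasma, exposed to serially diluted inhibitor (top final 5 μM, from DMSO stock) under 5% CO2/5% O2/90% N2 at 37°C for 48 h. [3H]hypoxanthine was then added for 24 h and harvested counts were background-subtracted against DMSO-only controls. ED50 came from linear regression, as the mean of duplicates.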

[6] = Cmax in Sprague-Dawley rat at 50 mg/kg, po; format: ADME, organism-based; parameters: dose 50 mg/kg, route oral; conditions: in vivo; procedure, shortened: as §3
[7] = Elimination half life in Sprague-Dawley rat at 2 mg/kg, iv; format: ADME, organism-based; parameters: dose 2 mg/kg, route intravenous; conditions: in vivo, read-out: beta t1/2; procedure, shortened: as §2
[8] = Permeability from apical to basolateral side in human Caco-2 cells; format: ADME, cell-based; conditions: read-out: permeability
[9] = Inhibition of Plasmodium falciparum protein farnesyltransferase by SPA method
[10] = Oral bioavailability in Sprague-Dawley rat; format: ADME, organism-based; conditions: in vivo
Procedure, shortened: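 Female Sprague-Dawley rats, 10-12 weeks, three per group. Oral gavage at 50 mg/kg and jugular-catheter i.v. dose at 2 mg/kg, both in 3% EtOH-7% Tween 80-90% saline. Plasma taken over time, acetonitrile extraction with internal standard, LC/MS. Bioavailability computed as oral AUC/i.v. AUC.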

[11] = Elimination half life in BALB/c mouse at 50 mg/kg, po; format: ADME, organism-based; parameters: dose 50 mg/kg, route oral; conditions: in vivo, read-out: beta t1/2; procedure, shortened: as §3
[12] = Metabolic stability in rat liver microsomes; format: ADME, Microsome
Procedure, shortened: (§5)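 Pooled female liver microsomes at 0.5 mg/ml in 0.1 M potassium phosphate pH 7.4, 3 mM MgCl2, 1 mM EDTA, with NADPH regenerating system (1 mM NADP+, 5 mM glucose-6-phosphate, 1 U/ml G6PDH). Preincubated 10 min at 37°C, then compound added to 1 μM final. Time points quenched with 3 volumes acetonitrile plus internal standard; parent quantified by LC/MS; half-life reported.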

Plasmodium falciparum [13] = test: Antiplasmodial activity against chloroquine-resistant Plasmodium falciparum K1 by [3H]hypoxanthine uptake; format: functional; conditions: read-out: ED50 (the source's name); procedure, shortened: as §4
[14] = Metabolic stability in mouse liver microsomes; format: ADME, Microsome; procedure, shortened: as §5
Plasmodium falciparum [15] = test: Antiplasmodial activity against Plasmodium falciparum by [3H]hypoxanthine uptake; format: functional; conditions: read-out: ED50 (the source's name)
Procedure, shortened: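 Asynchronous P. falciparum (3D7 or K1) in RPMI 1640 with 20% heat-inactivated human A+ plasma, 0.5% parasitemia and 0.5% hematocrit; compound serially diluted, top final 5 μM, 48 h at 37°C under 5% CO2/5% O2/90% N2, then [8-3H]hypoxanthine 0.3 μCi added for 24 h.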

[16] = Cmax in BALB/c mouse at 50 mg/kg, po; format: ADME, organism-based; parameters: dose 50 mg/kg, route oral; conditions: in vivo; procedure, shortened: as §3

SMILES | AUC [1] | AUC [2] | AUC [3] | half-life [4] | EC50 (Plasmodium falciparum [5]) | Cmax [6] | half-life [7] | Papp A→B [8] | IC50 [9] | bioavailability [10] | half-life [11] | half-life [12] | EC50 (Plasmodium falciparum [13]) | half-life [14] | EC50 (Plasmodium falciparum [15]) | Cmax [16]
Cn1cncc1CN1CC(N(CC2CCN(C(=O)OC(C)(C)C)CC2)S(=O)(=O)c2ccccn2)Cc2cc(C#N)ccc21 (stereo not given) | 30.1 µM·h | 11.8 µM·h | 0.967 µM·h | 151 min | 155 nM | 6.3 µM | 55 min | 15.5 ×10⁻⁶ cm/s | 1.5 nM | 124% | 54 min | 10 min | 180 nM | – | – | –
CC(C)COC(=O)N1CCC(CN(C2Cc3cc(C#N)ccc3N(Cc3cncn3C)C2)S(=O)(=O)c2ccccn2)CC1 (stereo not given) | 33.8 µM·h | 4.67 µM·h | – | 62 min | 62 nM | 8.4 µM | – | – | 0.7 nM | – | 26 min | 18 min | 62 nM | 5.1 min | 62 nM | 5.4 µM
